MT1-MMP txn act – activates MT1-MMP transcription; HT1080 MT1-MMP promoter luciferase reporter, luminescence, overnight; hits give high values; activation factor at 10 µM; hit rate 0.16% among 86,000; AID 750;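 active means activation factor of at least 2 for MT1-MMP transcription at 10 µM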
HEK293 NFkB inh – lowers PMA/ionomycin-induced NF-kB signal in HEK293 cells. HEK-293 NF-kB luciferase reporter, luminescence. inhibition, % at 3 µM. hit rate 0.21% among 62,000;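 active means inhibition above the mean of all tested compounds plus 3 SD, cut at about 40% in these data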;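 further: 0% = stimulated DMSO wells and 100% = 10 µM reference inhibitor 5653914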
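Reagent: PMA plus ionomycin mix as NF-kB-activating stimulus. Assay system: NF-kB luciferase reporter HEK-293 cells. Technique: luminescence from luciferase substrate reagent. Incubation: 1 h compound pre-incubation, 16 h PMA/ionomycin at 37 °C. Benchmarks: DMSO only as uninhibited control, 10 µM reference inhibitor as full inhibition. Repeats: tested once.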
Jurkat tox 60K – cytotoxic compounds reducing Jurkat cell viability; Jurkat E6.1 viability, ATP luminescence, 48 h; inhibition, % at 4 µM; hit rate 1.2% among 56,000;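 active means inhibition above the mean inhibition of all tested compounds plus 3 SD, cut at about 28% in these data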
RORa activator – activates the human nuclear receptor RORA | P35398 | CHO-K1 Gal4-RORA LBD luciferase reporter, luminescence; percent increase over mock-subtracted basal signal | activation, % at 10 µM | hit rate 1.5% among 65,000;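 active means activation above the mean of all tested compounds plus 3 SD, cut at about 49% in these data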;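 further: 0% = DMSO-treated RORA cells and 100% = added signal equal to DMSO minus mock-transfected cells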
Target sequence (P35398 whole entry, looked up, the tested form may be a part): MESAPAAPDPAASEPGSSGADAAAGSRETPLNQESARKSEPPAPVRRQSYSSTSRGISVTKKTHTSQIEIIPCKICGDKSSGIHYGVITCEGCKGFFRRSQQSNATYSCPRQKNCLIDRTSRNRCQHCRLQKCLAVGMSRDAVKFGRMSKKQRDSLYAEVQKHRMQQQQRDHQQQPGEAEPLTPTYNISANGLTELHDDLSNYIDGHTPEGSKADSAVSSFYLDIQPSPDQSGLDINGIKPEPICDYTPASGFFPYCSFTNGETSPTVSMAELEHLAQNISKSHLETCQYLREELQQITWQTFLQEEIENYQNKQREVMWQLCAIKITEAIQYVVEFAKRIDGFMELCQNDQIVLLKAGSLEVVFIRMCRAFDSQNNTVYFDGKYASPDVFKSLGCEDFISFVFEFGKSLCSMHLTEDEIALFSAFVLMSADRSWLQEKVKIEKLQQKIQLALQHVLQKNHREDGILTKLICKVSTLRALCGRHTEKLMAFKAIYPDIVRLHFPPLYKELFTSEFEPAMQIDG
SF1 activator – activators of human nuclear receptor SF-1; hit rate 1.9% among 65,000; activation, % at 10 µM; AID 522; CHO-K1 Gal4-SF-1 LBD luciferase reporter; % increase over DMSO SF-1-specific signal;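 active means activation above the mean activation of all tested compounds plus 3 SD, cut at about 50% in these data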
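Assay system – CHO-K1 cells with Gal4–hSF-1 LBD chimera plus Gal4-driven luciferase · Quantity – 4,000 cells per well · Times – compound added 1 h post-seeding, 20 h exposure at 37 °C, 5% CO2 · Measured by – luciferase light emission · Benchmarks – DMSO and mock-transfected background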
The depositor's hits bear a star. Hits are enriched below; roughly 2.9% of the tested compounds scored in any of these assays.

For O=C(c1cc2c(s1)-c1ccccc1OC2)N1CCC2(CC1)OCCO2 the results were MT1-MMP txn act 1.3, HEK293 NFkB inh -37, Jurkat tox 60K 38*, RORa activator 54* and SF1 activator 61*.
`CCn1nc(-c2cccs2)nc2c(=O)n(C)c(=O)nc1-2` gave HEK293 NFkB inh 97*, Jurkat tox 60K 36*, RORa activator -91 and SF1 activator -96.
Screening CSC(=Nc1ccccc1)c1c(O)n(C)c(=O)n(C)c1=O returned MT1-MMP txn act 1.1, HEK293 NFkB inh 14, Jurkat tox 60K 34*, RORa activator -18 and SF1 activator -8.
For CCCNS(=O)(=O)c1ccc(OCC(=O)N2CCN(Cc3ccc4c(c3)OCO4)CC2)cc1 the results were MT1-MMP txn act 1.2, HEK293 NFkB inh 25, Jurkat tox 60K 31*, RORa activator -1 and SF1 activator -3.
`CCCc1cc2c(n1Cc1ccco1)C(C)C1CN(C(=O)c3ccccc3)C(C)(C(=O)OC)C21` (stereo unspecified) gave MT1-MMP txn act 1.1.
Cc1ccc2nc(N3CCC(C(=O)N4CCC5(CC4)OCCO5)CC3)sc2c1 was read as MT1-MMP txn act 1.3, HEK293 NFkB inh 4, Jurkat tox 60K 12, RORa activator 30 and SF1 activator 74*.
For COC(=O)[C@@]1(Cc2ccccc2)[C@H]2c3cc(C(=O)N(C)C)n(C)c3C[C@H]2CN1C(=O)c1ccccc1 the results were MT1-MMP txn act 1.1.
For CCCNS(=O)(=O)c1ccc(OCC(=O)N2CCN(C)CC2)cc1 the results were MT1-MMP txn act 1.3.
`CNC(=O)[C@@H]1C[C@H]1[C@@H](NP(=O)(c1ccccc1)c1ccccc1)c1ccccc1` gave MT1-MMP txn act 1.1.
For N=c1c2c(n(Cc3ccc(Cl)cc3Cl)c3c1CCC3)CCCC2 the results were MT1-MMP txn act 1.2, HEK293 NFkB inh -2, Jurkat tox 60K 37*, RORa activator 1 and SF1 activator 12.
Screening COc1cccc(OC)c1C1=NCC(=O)Nc2c1oc1ccc(Br)cc21 returned MT1-MMP txn act 0.4, HEK293 NFkB inh 28, Jurkat tox 60K 99*, RORa activator -62 and SF1 activator -15.
CC1(C)CN=C(Nc2nc3ccccc3s2)S1 was read as MT1-MMP txn act 1.1, HEK293 NFkB inh -36, Jurkat tox 60K -4, RORa activator 54* and SF1 activator 70*.
COC(=O)[C@@H]1C[C@@]2(O)[C@H](O)[C@H](O)[C@H](O)C[C@H]2N1Cc1cccnc1 was read as MT1-MMP txn act 1.2.
For O=P(c1ccccc1)(c1ccccc1)N1CC2(CC2)CC(O)(c2ccccc2)C1 (stereo unspecified) the results were MT1-MMP txn act 1.1.
O=C(C1CCN(c2nc3ccc(Br)cc3s2)CC1)N1CCC2(CC1)OCCO2 was read as MT1-MMP txn act 1.5, HEK293 NFkB inh 23, Jurkat tox 60K 26, RORa activator 8 and SF1 activator 6.
Screening O=C1CN=C(c2cccs2)c2c(sc3c2CCCC3)N1 returned MT1-MMP txn act 1, HEK293 NFkB inh 4, Jurkat tox 60K 86*, RORa activator 13 and SF1 activator 26.
Screening CCN(CC)CCCC(C)N=C(c1ccccc1)c1c(O)n(C)c(=O)n(C)c1=O (stereo unspecified) returned MT1-MMP txn act 1, RORa activator 13 and SF1 activator -2.
`N=c1sc2c(n1Cc1ccccc1)CCCC2` gave MT1-MMP txn act 0.9, HEK293 NFkB inh 13, Jurkat tox 60K -4, RORa activator -22 and SF1 activator 1.
Screening COC(=O)[C@@H]1C[C@H]2CC[C@H](O)C[C@H]2N1CC1CC1 returned MT1-MMP txn act 1.1.
`C=C(CC1(CNP(=O)(c2ccccc2)c2ccccc2)CC1)c1ccccc1` gave MT1-MMP txn act 2*.

Bioassay records as filed in PubChem BioAssay.
